The source made the active and inactive calls. The rule behind the calls is not given here.
Experiments:
[1] = test system: Rattus norvegicus; experiment: Compound was evaluated for anxiolytic activity for protection against pentylenetetrazole-induced convulsions; No activity at 50 mg/Kg; assay type: functional, organism-based
Outline: (§1)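 Rats in groups of 10, food-deprived 24 h, given 4–6 graded doses of compound orally (or ip where noted). PTZ at 23 mg/kg was injected iv into the caudal vein 60 min later. Protection meant no clonic seizure lasting at least 5 s. The number protected was counted and the ED50 estimated.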

[2] = test system: Rattus norvegicus; experiment: In vivo protection against pentylenetetrazole-induced convulsions in the rat.; assay type: functional; outline: as §1
[3] = test system: Rattus norvegicus; experiment: Hypotensive activity in saline-loaded spontaneously hypertensive rats following 100 mg/kg p.o. administration.; assay type: functional; parameters: unit not given beside the values; conditions: route oral
Outline: (§2)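 Male Okamoto SH rats, about 300 g, gavaged with compound suspended in 2% boiled starch, with 0.9% NaCl loading at 25 mL/kg, at 0 h. An identical dose without saline followed at 24 h. Mean arterial pressure was taken by iliac artery puncture under local lidocaine at 28 h. Values are from one to three rats.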

[4] = target: T1, GABA-A receptor; anion channel (Rattus norvegicus) (UniProt O09028+P15431+P18506+P18508+P19969+P20236+P23574+P23576+P28471+P28473+P30191+P62813+P63079+P63138+Q91ZM7+Q9ES14); experiment: In vitro inhibition of [3H]diazepam binding towards Benzodiazepine receptor at 1 uM; assay type: protein-complex assay
[5] = target: T1, GABA-A receptor; anion channel (Rattus norvegicus); experiment: In vitro percent inhibition of [3H]diazepam binding to rat GABA-A benzodiazepine receptor at 1 uM; assay type: protein-complex assay
[6] = target: GABA-A receptor; anion channel; experiment: In vitro for inhibition of [3H]diazepam towards Benzodiazepine receptor from rat; assay type: protein-complex assay
Outline: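 Rat frontal cortex homogenized in ice-cold 0.32 M sucrose; crude P2 synaptosomal fraction resuspended in 50 mM Tris-HCl pH 7.4. IC50 read graphically from % inhibition vs log concentration plots.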

[7] = organism: Rattus norvegicus; experiment: Anxiolytic activity for protection against pentylenetetrazole-induced convulsions in experiment 1; assay type: functional; conditions: Rattus norvegicus; read-out: ED50; outline: as §1
[8] = organism: Rattus norvegicus; experiment: Anxiolytic activity for protection against pentylenetetrazole-induced convulsions in experiment 2; assay type: functional; outline: as §1
[9] = test system: Rattus norvegicus; experiment: Hypotensive activity evaluated as mean arterial blood pressure (MABP) in saline-loaded spontaneously hypertensive rats dosed (per oral) at 25 mg/kg; assay type: functional; outline: as §2
[10] = organism: Rattus norvegicus; experiment: Anxiolytic activity for protection against pentylenetetrazole-induced convulsions.; assay type: functional, organism-based; outline: as §1
[11] = organism: Rattus norvegicus; experiment: Average reduction in blood pressure over control (4 rats) at 2 hr in spontaneous hypertensive rats; assay type: functional
Outline: (§3)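 Conscious cannulated male Okamoto SH rats, 300–350 g, dosed po with vehicle (2% boiled starch) or compound at 1, 5, 10 and 25 mg/kg. A second po dose was given 20 h later, and pressure was recorded continuously for 4 h. The value is the mean reduction against controls at 2 and 4 h, n = 4.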

[12] = organism: Rattus norvegicus; experiment: Average reduction in blood pressure over control (4 rats) at 4 hr in spontaneous hypertensive rats; assay type: functional; outline: as §3
[13] = organism: Rattus norvegicus; experiment: Effect on […] seizures at 4 hr in rat; assay type: functional
Outline: (§4)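 Rats, oral dosing at three dose levels with six rats per dose; PTZ challenge (23 mg/kg iv, caudal vein) at the stated interval after dosing. Animals scored as protected if free of at least 5 s of uninterrupted clonic seizures. The median effective dose (mg/kg) is reported with its 95% confidence interval.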

[14] = organism: Rattus norvegicus; experiment: Effect on […] seizures at 5 hr in rat; assay type: functional; outline: as §4
[15] = organism: Rattus norvegicus; experiment: Effect on […] seizures at 6 hr in rat; assay type: functional; outline: as §4
[16] = organism: Rattus norvegicus; experiment: Effect on […] seizures at 7 hr in rat; assay type: functional; outline: as §4
[17] = organism: Rattus norvegicus; experiment: Effect on […] seizures at 0.5 hr in rat; assay type: functional; outline: as §4
[18] = organism: Rattus norvegicus; experiment: Effect on […] seizures at 1 hr in rat; assay type: functional; outline: as §4
[19] = organism: Rattus norvegicus; experiment: Effect on […] seizures at 2 hr in rat; assay type: functional; outline: as §4
[20] = organism: Rattus norvegicus; experiment: Effect on […] seizures at 3 hr in rat; assay type: functional; outline: as §4
[21] = test system: Rattus norvegicus; experiment: Compound was evaluated for anxiolytic activity for protection against pentylenetetrazole-induced convulsions; no activity at 50 mg/kg; assay type: functional, organism-based; parameters: dose 50 mg/kg; outline: as §1
[22] = organism: Rattus norvegicus; experiment: Compound was evaluated for anxiolytic activity for protection against pentylenetetrazole-induced convulsions in experiment 2; assay type: functional; outline: as §1

Cc1cccc(-c2ccc3nnc(C(F)(F)F)n3n2)c1
ED50 [1]: inactive

Clc1ccccc1-c1ccc2nncn2n1
ED50 [2]: 18 mg/kg | MABP [3]: 127

ClCc1nnc2ccc(-c3ccccc3)nn12
inhibition [4]: 45% | inhibition [5]: 47% | ED50 [1]: inactive

CCCC(C)(COC(N)=O)COC(N)=O
inhibition [4]: 1.8%

Cc1nnc2ccc(-c3cccc(Cl)c3)nn12
IC50 [6]: 709 nM | inhibition [4]: 60% | inhibition [5]: 61% | ED50 [7]: 8 mg/kg | ED50 [8]: 4.8 mg/kg

Cc1cccc(-c2ccc3nncn3n2)c1
ED50 [2]: ~50 mg/kg

Cl.NNc1nncc2ccccc12 [HYDRALAZINE HYDROCHLORIDE]
MABP [9]: 82

CCc1nnc2ccc(-c3ccc(C(F)(F)F)cc3)nn12
ED50 [2]: ~50 mg/kg | MABP [3]: 129 | MABP [9]: 157

Cc1nnc2ccc(-c3ccccc3F)nn12
IC50 [6]: 7450 nM | inhibition [4]: 37% | ED50 [2]: 10.4 mg/kg

Clc1cccc(-c2ccc3nncn3n2)c1
IC50 [6]: 2250 nM | inhibition [4]: 30% | ED50 [2]: 8.2 mg/kg

Cc1cccc(-c2ccc3nnc(C)n3n2)c1
inhibition [4]: 68% | ED50 [2]: ~50 mg/kg

FC(F)(F)c1cccc(-c2ccc3nnc(CCl)n3n2)c1
IC50 [6]: 391 nM | inhibition [4]: 67% | ED50 [1]: inactive

CCCc1nnc2ccc(-c3cccc(C(F)(F)F)c3)nn12
ED50 [10]: inactive | MABP [3]: 112 | MABP [9]: 165

Fc1ccc(-c2ccc3nncn3n2)cc1
inhibition [4]: 16% | BP [11]: -26 mmHg | BP [12]: -31 mmHg | ED50 [7]: 5 mg/kg | ED50 [8]: 2.2 mg/kg | MABP [3]: 88 | MABP [9]: 123

COc1ccc(-c2ccc3nnc(C)n3n2)cc1
ED50 [10]: inactive

Cc1nnc2ccc(-c3cccc(N)c3)nn12
IC50 [6]: 510 nM | inhibition [4]: 60% | inhibition [5]: 58% | ED50 [2]: 12 mg/kg

c1ccc(-c2ccc3nncn3n2)cc1
inhibition [4]: 23% | ED50 [7]: 9 mg/kg | ED50 [8]: 4.8 mg/kg

Cc1nnc2ccc(-c3ccc(Cl)cc3)nn12
inhibition [4]: 28% | ED50 [7]: 9.9 mg/kg | ED50 [8]: 10 mg/kg

Cc1cc(-c2cccc(C(F)(F)F)c2)nn2c(C)nnc12
inhibition [4]: < 10% | ED50 [1]: inactive

Clc1ccc(-c2ccc3nnc(-c4ccccc4)n3n2)cc1
ED50 [10]: inactive

O=[N+]([O-])c1cccc(-c2ccc3nncn3n2)c1
ED50 [2]: 22 mg/kg

Fc1cccc(-c2ccc3nncn3n2)c1
ED50 [2]: 5.5 mg/kg

Fc1ccccc1-c1ccc2nncn2n1
inhibition [4]: 16% | ED50 [2]: 17 mg/kg | MABP [3]: 112

Cc1nnc2ccc(-c3cccc(C(F)(F)F)c3)nn12 [CI-218872]
IC50 [6]: 116 nM | inhibition [4]: 77% | ED50 [13]: 1.8 mg/kg | ED50 [14]: 1.7 mg/kg | ED50 [15]: 2 mg/kg | ED50 [16]: 2.5 mg/kg | ED50 [17]: 0.5 mg/kg | ED50 [18]: 0.6 mg/kg | ED50 [19]: 0.7 mg/kg | ED50 [20]: 1 mg/kg | ED50 [7]: 1.7 mg/kg | ED50 [8]: 1.1 mg/kg

Cc1cc2nnc(C)n2nc1-c1cccc(F)c1
inhibition [4]: < 10% | ED50 [10]: inactive

Cc1cc(-c2cccc(C(F)(F)F)c2)nn2cnnc12
inhibition [4]: < 10% | EC50 [21]: Not Active | MABP [3]: 102

CCc1nnc2ccc(-c3cccc(C(F)(F)F)c3)nn12
IC50 [6]: 280 nM | inhibition [4]: 73% | ED50 [2]: 24 mg/kg

Cc1nnc2ccc(-c3cccc([N+](=O)[O-])c3)nn12
inhibition [4]: 53% | ED50 [2]: 11.6 mg/kg

Clc1ccc(-c2ccc3nncn3n2)cc1Cl
ED50 [10]: inactive

Cc1cc2nncn2nc1-c1ccc(F)cc1
ED50 [10]: inactive | MABP [3]: 105

FC(F)(F)c1cccc(-c2ccc3nncn3n2)c1
IC50 [6]: 905 nM | inhibition [4]: 55% | ED50 [7]: 4.5 mg/kg | MABP [3]: 90 | MABP [9]: 117 | ED50 [22]: 2.5 mg/kg

— ChEMBL document CHEMBL1121835, “Synthesis and anxiolytic activity of 6-(substituted-phenyl)-1,2,4-triazolo[4,3-b]pyridazines” (J Med Chem, 1981)
